In ChEMBL document CHEMBL1130112, “H3-receptor antagonists: synthesis and structure-activity relationships of para- and meta-substituted 4(5)-phenyl-2-[[2-[4(5)-imidazolyl]ethyl]thio]imidazoles” (J Med Chem, 1997):
Active and inactive are the calls of the source. The rule behind the calls is not given here.

Experiments:
[1] = LogP of the free base (neutral species).; assay type: physicochemical; settings: octanol/water
Method in brief: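 pH-metric method: octanol/water titrations with Bjerrum plots, 0.15 M KCl ionic strength, 25.0 ± 0.1 °C, samples 0.5–4 mM; constants refined by nonlinear least squares.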

[2] = dissociation constant corresponding to the 4(5)-alkylimidazole; assay type: ADME; settings: read-out: pKa,1
Method in brief: (§1)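 pH-metric titration at 25.0 ± 0.1 °C with 0.15 M KCl, samples 0.5–4 mM; for poorly water-soluble compounds, values from 15–60 wt % methanol/water with Yasuda–Shedlovsky extrapolation; refined by nonlinear least squares.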

[3] = molecular target: Histamine H3 receptor (Rattus norvegicus, UniProt Q9QYN8); experiment: Inhibition of [3H]NAMHA binding to rat brain membrane histamine H3-receptor
Histamine H3 receptor (Rattus norvegicus, UniProt Q9QYN8), sequence (Q9QYN8 whole entry): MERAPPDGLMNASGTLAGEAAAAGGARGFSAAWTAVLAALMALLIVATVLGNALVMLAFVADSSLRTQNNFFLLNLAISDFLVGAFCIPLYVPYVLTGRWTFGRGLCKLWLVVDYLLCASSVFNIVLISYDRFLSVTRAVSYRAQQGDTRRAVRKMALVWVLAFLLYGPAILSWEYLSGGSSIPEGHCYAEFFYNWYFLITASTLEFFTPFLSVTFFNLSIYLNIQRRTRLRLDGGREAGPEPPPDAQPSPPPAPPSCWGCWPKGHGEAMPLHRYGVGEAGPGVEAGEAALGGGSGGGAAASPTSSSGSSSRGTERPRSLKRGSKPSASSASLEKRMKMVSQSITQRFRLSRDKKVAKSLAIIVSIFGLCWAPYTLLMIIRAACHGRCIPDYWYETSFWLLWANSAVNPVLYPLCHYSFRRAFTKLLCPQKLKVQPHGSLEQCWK

[4] = dissociation constant corresponding to the 4(5)-phenyl-2-thiomidazole; assay type: ADME; settings: read-out: pKa,2; method in brief: as §1
[5] = molecular target: Histamine H3 receptor (Cavia porcellus, UniProt Q9JI35); experiment: Histamine H3-antagonist potency on electrically stimulated guinea pig ileum; assay type: functional, tissue-based; settings: read-out: pA2 (converted)
Histamine H3 receptor (Cavia porcellus, UniProt Q9JI35), sequence (Q9JI35 whole entry): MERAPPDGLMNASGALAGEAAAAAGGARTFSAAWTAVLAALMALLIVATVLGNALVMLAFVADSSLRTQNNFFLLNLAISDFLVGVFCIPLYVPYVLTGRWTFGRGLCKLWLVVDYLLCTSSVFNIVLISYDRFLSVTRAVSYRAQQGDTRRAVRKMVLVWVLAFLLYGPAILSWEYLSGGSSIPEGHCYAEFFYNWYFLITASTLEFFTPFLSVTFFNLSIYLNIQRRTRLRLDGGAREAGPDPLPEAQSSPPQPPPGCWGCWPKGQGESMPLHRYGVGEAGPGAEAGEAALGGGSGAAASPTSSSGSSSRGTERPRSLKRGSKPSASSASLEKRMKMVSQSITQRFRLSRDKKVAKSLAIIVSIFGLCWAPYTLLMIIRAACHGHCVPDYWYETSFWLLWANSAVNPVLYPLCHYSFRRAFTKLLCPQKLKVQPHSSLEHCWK
Method in brief: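 Guinea pig (350–550 g) terminal ileum under 1 g load in Krebs Henseleit, 37 °C, O₂ 95%:CO₂ 5%, equilibrated ≥60 min; transmural stimulation (0.1 Hz, 1 ms, submax voltage). Compounds up to 10⁻⁶ M, 30 min, then cumulative (R)-α-methylhistamine (10⁻⁹–10⁻⁶ M) inhibiting twitch, recorded isometrically. pA₂ by Schild regression; mean ± SEM of 10–12 observations.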

[6] = molecular target: Histamine H3 receptor (Cavia porcellus) (UniProt Q9JI35); experiment: Compound was tested for H3-antagonist potency on electrically stimulated guinea pig ileum; Unsurmountable antagonism at concentration > 10^-7 M; assay type: functional, tissue-based
Histamine H3 receptor (Cavia porcellus), sequence (Q9JI35 whole entry): as above

SMILES	logP [1]	pKa [2]	Ki [3]	pKa [4]	Kb [5]	pA2 [6]
O=[N+]([O-])c1cccc(-c2c[nH]c(SCCc3c[nH]cn3)n2)c1	2.43	3.21	30.9 nM	6.89	3.47 nM	–
O=[N+]([O-])c1ccc(-c2cnc(SCCc3c[nH]cn3)[nH]2)cc1	2.75	3.13	52.5 nM	6.94	16.2 nM	–
c1ccc(-c2cnc(SCCc3c[nH]cn3)[nH]2)cc1	2.62	4.28	14.1 nM	7.07	6.46 nM	–
NC(=O)c1ccc(-c2c[nH]c(SCCc3c[nH]cn3)n2)cc1	1.4	3.63	28.2 nM	7.07	117 nM	–
CN(C)c1ccc(-c2c[nH]c(SCCc3c[nH]cn3)n2)cc1	–	–	29.5 nM	–	52.5 nM	–
O=S(=O)(Oc1ccc(-c2cnc(SCCc3c[nH]cn3)[nH]2)cc1)c1ccccc1	3.72	3.84	2.95 nM	6.93	50.1 nM	–
CCCc1ccc(-c2c[nH]c(SCCc3c[nH]cn3)n2)cc1	4.09	4.34	39.8 nM	7.03	–	inactive
Brc1cccc(-c2cnc(SCCc3c[nH]cn3)[nH]2)c1	3.76	3.9	14.1 nM	7.08	7.76 nM	–
NC(=O)c1cccc(-c2cnc(SCCc3c[nH]cn3)[nH]2)c1	1.61	4.01	16.2 nM	7.05	145 nM	–
Clc1ccc(-c2c[nH]c(SCCc3c[nH]cn3)n2)cc1	3.66	4.12	35.5 nM	7.1	1.35 nM	–
CCCCOc1ccc(-c2cnc(SCCc3c[nH]cn3)[nH]2)cc1	4.11	4.3	–	7.06	148 nM	–
CCCOc1cccc(-c2c[nH]c(SCCc3c[nH]cn3)n2)c1	3.7	4.04	9.33 nM	7.04	–	inactive
